Laboratory results as given in PMC8604211 (Clinical and Translational Science, 2021).
pKi: −log10 of the molar value. “And” between values parts separate entries of the source, which are not always exact repeats. Equal entries are not always repeated. Where two headings read alike, the source gives them in different places.

Columns and labels:
Clinical DDI study U107 = assay type: in vivo, human
Milademetan PBPK model = test: Milademetan PBPK model; parameters: species or system human
In short: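 Minimal PBPK model with one adjusting compartment and ADAM absorption that includes intestinal P-gp; renal and biliary clearance set to zero. Vss, kin, kout, Vsac and oral clearance fitted to healthy-subject plasma data after a single fasted 100 mg oral dose.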

CYP3A4 [1] = molecular target: T1, CYP3A4 (Homo sapiens, UniProt P08684); test: Incubation of [14C]milademetan with recombinant human CYP3A4; assay type: in vitro ADME; conditions: [14C]milademetan 1 µM, 60 min, unpublished in-house data
Target sequence in this assay (P08684 whole entry): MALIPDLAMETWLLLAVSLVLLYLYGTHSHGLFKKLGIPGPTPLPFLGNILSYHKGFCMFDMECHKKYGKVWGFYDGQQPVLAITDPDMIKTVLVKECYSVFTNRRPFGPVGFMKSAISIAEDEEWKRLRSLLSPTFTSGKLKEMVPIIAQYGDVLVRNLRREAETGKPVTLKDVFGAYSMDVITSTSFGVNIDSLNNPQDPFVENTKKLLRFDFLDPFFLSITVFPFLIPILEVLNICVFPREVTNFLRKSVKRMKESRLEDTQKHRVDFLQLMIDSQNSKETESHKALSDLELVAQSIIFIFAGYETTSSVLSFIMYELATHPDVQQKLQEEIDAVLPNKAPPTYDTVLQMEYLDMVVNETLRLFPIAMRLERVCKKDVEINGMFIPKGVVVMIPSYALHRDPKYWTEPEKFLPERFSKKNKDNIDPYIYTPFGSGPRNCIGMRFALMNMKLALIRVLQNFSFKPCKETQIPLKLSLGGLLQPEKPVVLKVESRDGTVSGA

CYP3A5 = CYP3A5 (Homo sapiens, UniProt P20815); test: Incubation of [14C]milademetan with recombinant human CYP3A5; assay type: in vitro ADME; conditions: [14C]milademetan 1 µM, 60 min, unpublished in-house data
CYP3A5, sequence (P20815 whole entry): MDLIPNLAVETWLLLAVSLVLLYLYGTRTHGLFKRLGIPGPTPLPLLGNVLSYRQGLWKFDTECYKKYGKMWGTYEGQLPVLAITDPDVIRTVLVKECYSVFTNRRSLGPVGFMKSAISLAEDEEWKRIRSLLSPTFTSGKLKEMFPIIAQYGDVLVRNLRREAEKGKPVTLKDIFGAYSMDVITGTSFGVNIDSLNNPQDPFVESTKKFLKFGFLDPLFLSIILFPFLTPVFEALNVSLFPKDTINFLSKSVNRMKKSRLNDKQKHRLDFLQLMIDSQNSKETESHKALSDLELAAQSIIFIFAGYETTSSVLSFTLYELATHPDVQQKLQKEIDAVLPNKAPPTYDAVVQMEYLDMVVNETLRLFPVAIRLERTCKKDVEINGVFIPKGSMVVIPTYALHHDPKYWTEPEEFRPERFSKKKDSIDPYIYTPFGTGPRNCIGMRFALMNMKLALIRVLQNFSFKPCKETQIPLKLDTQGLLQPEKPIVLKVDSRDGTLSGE

P-gp = P-gp (Homo sapiens, UniProt P08183); test: P-gp bidirectional transport assay in human Caco-2 cell monolayers; assay type: in vitro ADME; conditions: Caco-2, pH 7.4
P-gp, sequence (P08183 whole entry): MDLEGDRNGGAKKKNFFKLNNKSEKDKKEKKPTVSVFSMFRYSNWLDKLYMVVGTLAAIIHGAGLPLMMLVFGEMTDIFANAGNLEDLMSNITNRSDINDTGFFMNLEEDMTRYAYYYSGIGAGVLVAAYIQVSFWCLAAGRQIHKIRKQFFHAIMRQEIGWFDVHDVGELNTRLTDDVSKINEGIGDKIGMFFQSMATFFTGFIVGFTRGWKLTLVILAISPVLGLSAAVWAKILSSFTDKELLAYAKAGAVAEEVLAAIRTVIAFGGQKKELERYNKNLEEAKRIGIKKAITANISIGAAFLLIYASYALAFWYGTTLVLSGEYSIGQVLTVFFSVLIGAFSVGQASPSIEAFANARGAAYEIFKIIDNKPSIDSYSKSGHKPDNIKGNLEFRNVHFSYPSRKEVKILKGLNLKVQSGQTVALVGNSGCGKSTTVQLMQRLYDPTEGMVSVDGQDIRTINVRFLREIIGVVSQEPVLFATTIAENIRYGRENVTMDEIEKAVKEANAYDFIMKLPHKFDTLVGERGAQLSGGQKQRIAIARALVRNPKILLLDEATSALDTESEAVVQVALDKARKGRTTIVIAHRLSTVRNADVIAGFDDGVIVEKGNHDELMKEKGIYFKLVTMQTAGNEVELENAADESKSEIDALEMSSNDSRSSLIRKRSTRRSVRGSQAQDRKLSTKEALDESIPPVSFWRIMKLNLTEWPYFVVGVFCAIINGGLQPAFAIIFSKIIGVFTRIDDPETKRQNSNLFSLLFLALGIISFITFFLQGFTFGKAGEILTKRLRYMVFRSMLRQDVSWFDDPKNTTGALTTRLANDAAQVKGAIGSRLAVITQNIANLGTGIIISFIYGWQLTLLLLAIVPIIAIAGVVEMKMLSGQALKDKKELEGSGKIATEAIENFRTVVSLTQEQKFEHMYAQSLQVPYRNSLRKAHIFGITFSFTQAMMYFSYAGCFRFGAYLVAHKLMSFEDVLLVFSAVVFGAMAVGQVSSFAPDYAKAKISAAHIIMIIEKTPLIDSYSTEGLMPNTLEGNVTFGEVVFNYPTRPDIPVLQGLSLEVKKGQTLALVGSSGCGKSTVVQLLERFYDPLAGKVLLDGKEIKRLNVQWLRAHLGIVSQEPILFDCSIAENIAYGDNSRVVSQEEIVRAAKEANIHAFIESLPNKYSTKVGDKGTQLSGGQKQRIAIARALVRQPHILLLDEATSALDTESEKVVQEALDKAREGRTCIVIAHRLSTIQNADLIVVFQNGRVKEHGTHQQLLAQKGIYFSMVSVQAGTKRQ

CYP3A4 [2] = molecular target: T1, CYP3A4; test: CYP3A inhibition; assay type: in vitro ADME; conditions: pooled human hepatic microsomes, probe midazolam
Target sequence in this assay (P08684 2-503): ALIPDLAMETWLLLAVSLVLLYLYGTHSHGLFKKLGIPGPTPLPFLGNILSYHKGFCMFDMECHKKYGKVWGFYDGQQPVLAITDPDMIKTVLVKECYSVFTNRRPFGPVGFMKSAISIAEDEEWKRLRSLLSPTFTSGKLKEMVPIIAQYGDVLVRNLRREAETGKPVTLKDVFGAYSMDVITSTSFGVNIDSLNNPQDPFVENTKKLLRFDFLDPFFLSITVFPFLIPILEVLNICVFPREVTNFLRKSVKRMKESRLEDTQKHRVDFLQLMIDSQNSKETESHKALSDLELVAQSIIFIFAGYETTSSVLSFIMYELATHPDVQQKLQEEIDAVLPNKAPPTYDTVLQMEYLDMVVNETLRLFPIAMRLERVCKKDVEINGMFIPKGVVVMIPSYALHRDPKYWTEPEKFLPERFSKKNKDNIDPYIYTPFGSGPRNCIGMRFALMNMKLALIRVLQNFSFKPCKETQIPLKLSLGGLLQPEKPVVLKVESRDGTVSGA

[3] = Rat ADME study with [14C]milademetan; assay type: in vivo; conditions: single oral [14C]milademetan 30 mg/kg
[4] = Clinical food effect study; assay type: in vivo, human; conditions: high-calorie, high-fat meal vs fasted state; unpublished in-house data
[5] = Plasma protein unbound fraction measured in vitro; assay type: in vitro ADME
[6] = ref NCT01877382, cited from earlier work; for maximum tolerated dose: advanced solid tumors or lymphomas
[7] = Optimized by fitting clinical data (U107), milademetan alone, fasted
[8] = bile duct–cannulated rats, up to 48 h

Q: Which results are given for CC1(C)CCC2(CC1)N[C@@H](C(=O)N[C@@H]1CC[C@@H](C(N)=O)OC1)[C@H](c1ccnc(Cl)c1F)[C@]21C(=O)Nc2cc(Cl)ccc21 [milademetan]?
A: CL/F (Clinical DDI study U107; 100 mg alone, fasted (sequence AB, treatment A), geometric mean (CV%)): 6.8 L/h and 6.80 L/h and 6.80 (33.5) L/h; CL/F (Clinical DDI study U107; 100 mg with itraconazole (treatment B), geometric mean (CV%)): 3.13 L/h and 3.13 (35.4) L/h; CL/F (Clinical DDI study U107; 100 mg with posaconazole (treatment C), geometric mean (CV%)): 2.91 L/h and 2.91 (25.5) L/h; AUC(0-t) (Clinical DDI study U107; human, plasma, oral, 100 mg, AUClast, 100 mg alone, 2 h following a full meal (sequence AC, treatment A), geometric mean (CV%)): 13500 ng·h/mL; Cmax (Clinical DDI study U107; human, plasma, oral, 100 mg, Cmax, 100 mg alone, 2 h following a full meal (sequence AC, treatment A), geometric mean (CV%)): 675 ng/mL; Tmax (Clinical DDI study U107; human, plasma, oral, 100 mg, Tmax, 100 mg alone, 2 h following a full meal (sequence AC, treatment A), median (minimum–maximum)): 3.03 h; Vd/F (Clinical DDI study U107; human, plasma, oral, 100 mg, Vz/F, 100 mg alone, 2 h following a full meal (sequence AC, treatment A), geometric mean (CV%)): 223 L; half-life (Clinical DDI study U107; human, plasma, oral, 100 mg, t1/2, 100 mg alone, 2 h following a full meal (sequence AC, treatment A), arithmetic mean (SD)): 21.3 h; Vsac (volume of single adjusting compartment) (Milademetan PBPK model; [7]): 0.5 L/kg; kin (first-order rate constant to single adjusting compartment) (Milademetan PBPK model; [7]): 0.07 h⁻¹; kout (first-order rate constant from single adjusting compartment) (Milademetan PBPK model; [7]): 0.07 h⁻¹; CLint,CYP3A4 (CYP3A4-specific intrinsic clearance) (Milademetan PBPK model; Optimized by fitting clinical data (U107), milademetan and itraconazole sequence): 0.459 µL/min/pmol of isoform; oral clearance (CLpo), optimized (Milademetan PBPK model; fitted to period one of sequence AB (alone, fasted), U107): 8.5 L/h; microsomal CLint (Milademetan PBPK model; human): 40.2 µL/min/mg; fmCYP3A4 (fraction metabolized by CYP3A4) (Milademetan PBPK model; optimized to recover observed AUCR and CmaxR of sequence AB (itraconazole)): 0.58; remaining parent (CYP3A4 [1]): 61 % of the total radioactivity; remaining parent (CYP3A5): 84 % of the total radioactivity; Papp at 120 min (P-gp): 17 ×10⁻⁶ cm/s; KI (inactivation) (CYP3A4 [2]): 60.5 µM; pKi (CYP3A4 [2]): 5.38; biliary excretion of radioactivity [3, 8]: 20.4 ± 1.8 % of the dose; radioactivity recovered in feces [3, 8]: 75.1 ± 3.3 % of the dose; radioactivity recovered in feces ([3]; noncannulated rats, after 168 hours): 94.2 ± 0.7%; reduction of exposure (AUC) with food [4]: 24%; fraction unbound [5]: 0.02; accumulation at steady-state ([6]; 120 mg q.d. 21/28, after 18–21 days of continuous dosing): 1.8 fold; dose proportionality of systemic exposure ([6]; dose range 15–340 mg): dose‐proportional increase in systemic drug exposure; maximum tolerated dose ([6]; q.d. 3/14 × 2 schedule): 260 mg; maximum tolerated dose ([6]; q.d. 21/28 schedule): 160 mg

Q: Which Papp (P-gp) does the source give for CC(C)NCC(O)COc1cccc2ccccc12 (stereo not drawn) [Propranolol, reference compound] here?
A: 43 ×10⁻⁶ cm/s
